The record followed here is ChEMBL document CHEMBL4270612, “Discovery of dual GyrB/ParE inhibitors active against Gram-negative bacteria” (Eur J Med Chem, 2018).

The structures appear in SMILES notation. Values after ≈ are worked out from the molar mass of the structure shown. A value given as a limit tells only on which side of the number the result lay.

As usually defined, the IC50 is the concentration needed to halve the response being measured. Low readings indicate higher potency, high ones lower potency. The MIC is the lowest concentration found to suppress growth. A low value points to greater potency. In general, pKa refers to the negative logarithm of the acid dissociation constant. In general, GI50 refers to the concentration at which growth is held to half of that of the control. High values mean lower sensitivity of the cells, low ones greater sensitivity of the cells.

Chain of DNA topoisomerase 4 subunit B (P20083 whole entry): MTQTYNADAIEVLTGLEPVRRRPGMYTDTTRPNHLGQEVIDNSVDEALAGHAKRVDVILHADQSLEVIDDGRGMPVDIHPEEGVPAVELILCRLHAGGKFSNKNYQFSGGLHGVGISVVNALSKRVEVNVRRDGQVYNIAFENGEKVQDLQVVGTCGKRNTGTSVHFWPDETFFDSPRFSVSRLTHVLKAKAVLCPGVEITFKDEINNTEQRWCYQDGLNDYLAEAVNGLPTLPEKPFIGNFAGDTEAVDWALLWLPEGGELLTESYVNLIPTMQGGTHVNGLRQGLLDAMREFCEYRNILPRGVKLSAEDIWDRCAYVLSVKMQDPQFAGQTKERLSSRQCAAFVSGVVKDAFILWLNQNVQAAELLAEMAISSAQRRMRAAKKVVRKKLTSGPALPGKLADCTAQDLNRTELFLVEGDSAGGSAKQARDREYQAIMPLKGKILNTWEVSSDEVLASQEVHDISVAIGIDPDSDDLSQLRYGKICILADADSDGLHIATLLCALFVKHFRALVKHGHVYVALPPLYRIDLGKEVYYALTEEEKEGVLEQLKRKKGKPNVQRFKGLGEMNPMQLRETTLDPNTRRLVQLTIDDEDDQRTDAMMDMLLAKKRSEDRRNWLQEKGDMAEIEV

For the first data set, the target named is DNA gyrase subunit B (Escherichia coli, UniProt P0AES6). Put plainly: Inhibition of Escherichia coli GyrB (1 to 220 residues) expressed in Escherichia coli BL21(DE3).
Conditions: not given
As to `CCNC(=O)Nc1cc(-c2nc(C(F)(F)F)cs2)c(-c2cc(-c3n[nH]c(=O)o3)cnc2N2CCC(N)CC2)cn1`, the midpoint of inhibition, the IC50, lay at 2 nM.

As for `CCNC(=O)Nc1cc(-c2nc(C(F)(F)F)cs2)c(-c2cc(C(=O)NS(C)(=O)=O)cnc2N2C3CCC2CN(C)C3)cn1`, the IC50 is 8 nM.

Consider `CCNC(=O)Nc1cc(-c2nc(C(F)(F)F)cs2)c(-c2cc3ncccc3nc2N2CC3CCC2CN3)cn1` (stereo not drawn), for which the midpoint of inhibition, the IC50, lay at 8 nM.

In the case of `CCNC(=O)Nc1cc(-c2nc(C(F)(F)F)cs2)c(-c2cc3ncccc3nc2N2CCC(N)CC2)cn1`, the IC50 is 6 nM.

Compound `CCNC(=O)Nc1cc(-c2nc(C(F)(F)F)cs2)c(-c2cc3ncccc3nc2N2[C@@H]3CC[C@H]2C[C@@H](N)C3)cn1` came in with an IC50 of 3 nM.

Compound `CCNC(=O)Nc1cc(-c2nc(C(F)(F)F)cs2)c(-c2cnc3cccnc3c2)cn1` gave an IC50 of 4 nM.

As to `CCNC(=O)Nc1cc(-c2nc(C(F)(F)F)cs2)c(-c2cc(-c3n[nH]c(=O)o3)cnc2N2[C@@H]3CC[C@H]2C[C@@H](N)C3)cn1`, the IC50 was found to be 4 nM.

Another data set concerns the target DNA topoisomerase 4 subunit B (Escherichia coli K-12, UniProt P20083). Put plainly: Inhibition of Escherichia coli ParE.
Conditions: not given
Consider `CCNC(=O)Nc1cc(-c2nc(C(F)(F)F)cs2)c(-c2cc(-c3n[nH]c(=O)o3)cnc2N2CCC(N)CC2)cn1`, for which it took 23 nM to reach half-maximal inhibition (IC50).

`CCNC(=O)Nc1cc(-c2nc(C(F)(F)F)cs2)c(-c2cc(C(=O)NS(C)(=O)=O)cnc2N2C3CCC2CN(C)C3)cn1`: the IC50 came out at 9 nM.

`CCNC(=O)Nc1cc(-c2nc(C(F)(F)F)cs2)c(-c2cc3ncccc3nc2N2CC3CCC2CN3)cn1` (stereo not drawn) showed an IC50 of 21 nM.

As for `CCNC(=O)Nc1cc(-c2nc(C(F)(F)F)cs2)c(-c2cc3ncccc3nc2N2CCC(N)CC2)cn1`, the IC50 came out at 49 nM.

Consider `CCNC(=O)Nc1cc(-c2nc(C(F)(F)F)cs2)c(-c2cc3ncccc3nc2N2[C@@H]3CC[C@H]2C[C@@H](N)C3)cn1`, for which the IC50 turned out to be 24 nM.

The compound `CCNC(=O)Nc1cc(-c2nc(C(F)(F)F)cs2)c(-c2cnc3cccnc3c2)cn1` registered an IC50 of 2010 nM.

In turn, `CCNC(=O)Nc1cc(-c2nc(C(F)(F)F)cs2)c(-c2cc(-c3n[nH]c(=O)o3)cnc2N2[C@@H]3CC[C@H]2C[C@@H](N)C3)cn1` returned an IC50 of 12 nM.

Another data set concerns Pseudomonas aeruginosa. Put plainly: Antibacterial activity against Pseudomonas aeruginosa PAO1 after 24 hrs by broth microdilution method. The note with it: PAO1, 24 h. The data set is classed as functional. The gist of the method:
(§1)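 Broth microdilution per CLSI. Bacterial suspension adjusted to 1×10^6 CFU/mL in cation-adjusted Mueller–Hinton broth and mixed 1:1 with 2-fold serial compound dilutions. Final DMSO 2.5% v/v. Plates incubated at 35 °C with shaking at 140 rpm for 24 h.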
On the technique in general: In broth dilution the organism is exposed to a series of concentrations in liquid medium.
As to `CCNC(=O)Nc1cc(-c2nc(C(F)(F)F)cs2)c(-c2cc(-c3n[nH]c(=O)o3)cnc2N2CCC(N)CC2)cn1`, the MIC is greater than 50 µg/mL.

The compound `CCNC(=O)Nc1cc(-c2nc(C(F)(F)F)cs2)c(-c2cc(C(=O)NS(C)(=O)=O)cnc2N2C3CCC2CN(C)C3)cn1` returned a minimal inhibitory concentration (MIC) greater than 50 µg/mL.

`CCNC(=O)Nc1cc(-c2nc(C(F)(F)F)cs2)c(-c2cc3ncccc3nc2N2CC3CCC2CN3)cn1` (stereo not drawn) yielded an MIC greater than 60 µg/mL.

With `CCNC(=O)Nc1cc(-c2nc(C(F)(F)F)cs2)c(-c2cc3ncccc3nc2N2CCC(N)CC2)cn1`, the MIC is 67.8 µg/mL (≈ 125 µM).

`CCNC(=O)Nc1cc(-c2nc(C(F)(F)F)cs2)c(-c2cc3ncccc3nc2N2[C@@H]3CC[C@H]2C[C@@H](N)C3)cn1` gave an MIC of 35.5 µg/mL (≈ 62.5 µM).

`CCNC(=O)Nc1cc(-c2nc(C(F)(F)F)cs2)c(-c2cnc3cccnc3c2)cn1` had an MIC greater than 25 µg/mL.

As to `CCNC(=O)Nc1cc(-c2nc(C(F)(F)F)cs2)c(-c2cc(-c3n[nH]c(=O)o3)cnc2N2[C@@H]3CC[C@H]2C[C@@H](N)C3)cn1`, the MIC was greater than 50 µg/mL.

The next data set relates to Pseudomonas aeruginosa. In words: Antibacterial activity against Pseudomonas aeruginosa harboring MexABCDXY deletion mutant after 24 hrs by broth microdilution method. The data set is classed as functional.
Conditions: not given
The gist of the method:
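Broth microdilution per CLSI. Bacterial suspensions adjusted to 1×10^6 CFU/mL in cation-adjusted Mueller–Hinton broth, mixed 1:1 with 2-fold serial compound dilutions (final DMSO 2.5% v/v). Incubation 35 °C, 140 rpm, 24 h.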
With `CCNC(=O)Nc1cc(-c2nc(C(F)(F)F)cs2)c(-c2cc(-c3n[nH]c(=O)o3)cnc2N2CCC(N)CC2)cn1`, inhibition of growth (MIC) required 1.15 µg/mL (≈ 2 µM).

Regarding `CCNC(=O)Nc1cc(-c2nc(C(F)(F)F)cs2)c(-c2cc(C(=O)NS(C)(=O)=O)cnc2N2C3CCC2CN(C)C3)cn1`, the MIC is greater than 50 µg/mL.

`CCNC(=O)Nc1cc(-c2nc(C(F)(F)F)cs2)c(-c2cc3ncccc3nc2N2CC3CCC2CN3)cn1` (stereo not drawn) came in with an MIC of 0.55 µg/mL (≈ 0.992 µM).

In turn, `CCNC(=O)Nc1cc(-c2nc(C(F)(F)F)cs2)c(-c2cc3ncccc3nc2N2CCC(N)CC2)cn1` registered an MIC of 0.54 µg/mL (≈ 0.995 µM).

The compound `CCNC(=O)Nc1cc(-c2nc(C(F)(F)F)cs2)c(-c2cc3ncccc3nc2N2[C@@H]3CC[C@H]2C[C@@H](N)C3)cn1` showed an MIC of 0.56 µg/mL (≈ 0.985 µM).

`CCNC(=O)Nc1cc(-c2nc(C(F)(F)F)cs2)c(-c2cnc3cccnc3c2)cn1` showed an MIC greater than 25 µg/mL.

In turn, `CCNC(=O)Nc1cc(-c2nc(C(F)(F)F)cs2)c(-c2cc(-c3n[nH]c(=O)o3)cnc2N2[C@@H]3CC[C@H]2C[C@@H](N)C3)cn1` displayed an MIC of 0.6 µg/mL (≈ 0.997 µM).

A further data set has as its system Escherichia coli. In words: Antibacterial activity against Escherichia coli after 24 hrs by broth microdilution method. The data set is classed as functional.
Conditions: not given
The gist of the method: as §1
Turning to `CCNC(=O)Nc1cc(-c2nc(C(F)(F)F)cs2)c(-c2cc(-c3n[nH]c(=O)o3)cnc2N2CCC(N)CC2)cn1`, the MIC is greater than 50 µg/mL.

As for `CCNC(=O)Nc1cc(-c2nc(C(F)(F)F)cs2)c(-c2cc(C(=O)NS(C)(=O)=O)cnc2N2C3CCC2CN(C)C3)cn1`, the MIC is greater than 50 µg/mL.

As to `CCNC(=O)Nc1cc(-c2nc(C(F)(F)F)cs2)c(-c2cc3ncccc3nc2N2CC3CCC2CN3)cn1` (stereo not drawn), the MIC was determined as 8.87 µg/mL (≈ 16 µM).

For the compound `CCNC(=O)Nc1cc(-c2nc(C(F)(F)F)cs2)c(-c2cc3ncccc3nc2N2CCC(N)CC2)cn1`, the MIC came out at 16.8 µg/mL (≈ 31 µM).

For `CCNC(=O)Nc1cc(-c2nc(C(F)(F)F)cs2)c(-c2cc3ncccc3nc2N2[C@@H]3CC[C@H]2C[C@@H](N)C3)cn1`, the MIC was 4.54 µg/mL (≈ 7.98 µM).

`CCNC(=O)Nc1cc(-c2nc(C(F)(F)F)cs2)c(-c2cnc3cccnc3c2)cn1` came in with an MIC greater than 25 µg/mL.

`CCNC(=O)Nc1cc(-c2nc(C(F)(F)F)cs2)c(-c2cc(-c3n[nH]c(=O)o3)cnc2N2[C@@H]3CC[C@H]2C[C@@H](N)C3)cn1`: the MIC was greater than 50 µg/mL.

A further data set relates to Escherichia coli. Put plainly: Antibacterial activity against tolC deficient Escherichia coli after 24 hrs by broth microdilution method. The data set is classed as functional.
Conditions: not given
The procedure, abridged:
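Broth microdilution per CLSI guidelines. Inoculum adjusted to 1×10^6 CFU/mL in cation-adjusted Mueller–Hinton broth, added 1:1 to 2-fold serial compound dilutions; final DMSO 2.5% v/v. Plates incubated 35 °C, 140 rpm, 24 h.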
`CCNC(=O)Nc1cc(-c2nc(C(F)(F)F)cs2)c(-c2cc(-c3n[nH]c(=O)o3)cnc2N2CCC(N)CC2)cn1` displayed an MIC of 9.2 µg/mL (≈ 16 µM).

Turning to `CCNC(=O)Nc1cc(-c2nc(C(F)(F)F)cs2)c(-c2cc(C(=O)NS(C)(=O)=O)cnc2N2C3CCC2CN(C)C3)cn1`, the MIC is greater than 50 µg/mL.

For `CCNC(=O)Nc1cc(-c2nc(C(F)(F)F)cs2)c(-c2cc3ncccc3nc2N2CC3CCC2CN3)cn1` (stereo not drawn), the MIC is 1.1 µg/mL (≈ 1.98 µM).

Take `CCNC(=O)Nc1cc(-c2nc(C(F)(F)F)cs2)c(-c2cc3ncccc3nc2N2CCC(N)CC2)cn1`: 0.54 µg/mL (≈ 0.995 µM) was the least that counted as inhibitory (MIC).

As for `CCNC(=O)Nc1cc(-c2nc(C(F)(F)F)cs2)c(-c2cc3ncccc3nc2N2[C@@H]3CC[C@H]2C[C@@H](N)C3)cn1`, the MIC was found to be 0.56 µg/mL (≈ 0.985 µM).

`CCNC(=O)Nc1cc(-c2nc(C(F)(F)F)cs2)c(-c2cnc3cccnc3c2)cn1`: the MIC amounted to 0.44 µg/mL (≈ 0.99 µM).

Compound `CCNC(=O)Nc1cc(-c2nc(C(F)(F)F)cs2)c(-c2cc(-c3n[nH]c(=O)o3)cnc2N2[C@@H]3CC[C@H]2C[C@@H](N)C3)cn1` had an MIC of 4.8 µg/mL (≈ 7.98 µM).

System in the next data set: not listed separately
In words: Dissociation constant, acidic pKa of compound by pH metric method. The data set is classed as physicochemical.
Conditions: not given
The gist of the method: (§2)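 Potentiometric (pH-metric) titration on an automated titrator, Gold Standard pH metric assay, run in triplicate.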
The compound `CCNC(=O)Nc1cc(-c2nc(C(F)(F)F)cs2)c(-c2cc(-c3n[nH]c(=O)o3)cnc2N2CCC(N)CC2)cn1` displayed a pKa of 6.8.

`CCNC(=O)Nc1cc(-c2nc(C(F)(F)F)cs2)c(-c2cc(C(=O)NS(C)(=O)=O)cnc2N2C3CCC2CN(C)C3)cn1` displayed a pKa of 3.2.

The compound `CCNC(=O)Nc1cc(-c2nc(C(F)(F)F)cs2)c(-c2cc(-c3n[nH]c(=O)o3)cnc2N2[C@@H]3CC[C@H]2C[C@@H](N)C3)cn1` showed a pKa of 6.8.

System in a further data set: not listed separately
In words: Dissociation constant, basic pKa of compound by pH metric method. The data set is classed as physicochemical.
Conditions: not given
The gist of the method: as §2
As for `CCNC(=O)Nc1cc(-c2nc(C(F)(F)F)cs2)c(-c2cc(-c3n[nH]c(=O)o3)cnc2N2CCC(N)CC2)cn1`, the pKa is 9.5.

`CCNC(=O)Nc1cc(-c2nc(C(F)(F)F)cs2)c(-c2cc(C(=O)NS(C)(=O)=O)cnc2N2C3CCC2CN(C)C3)cn1` returned a pKa of 7.6.

Consider `CCNC(=O)Nc1cc(-c2nc(C(F)(F)F)cs2)c(-c2cc(-c3n[nH]c(=O)o3)cnc2N2[C@@H]3CC[C@H]2C[C@@H](N)C3)cn1`, for which the pKa came out at 9.5.

System in another data set: not listed separately
Put plainly: Dissociation constant, pKa of compound by pH metric method. The data set is classed as physicochemical.
Conditions: not given
The gist of the method: as §2
`CCNC(=O)Nc1cc(-c2nc(C(F)(F)F)cs2)c(-c2cc3ncccc3nc2N2CC3CCC2CN3)cn1` (stereo not drawn) had a pKa of 9.2.

On to `CCNC(=O)Nc1cc(-c2nc(C(F)(F)F)cs2)c(-c2cc3ncccc3nc2N2CCC(N)CC2)cn1`, for which the pKa amounted to 9.3.

In the case of `CCNC(=O)Nc1cc(-c2nc(C(F)(F)F)cs2)c(-c2cc3ncccc3nc2N2[C@@H]3CC[C@H]2C[C@@H](N)C3)cn1`, the pKa came out at 9.2.

System in another data set: not listed separately
In words: Growth inhibition of human A549 cells. The data set is classed as cell-based.
Conditions: not given
Turning to `CCNC(=O)Nc1cc(-c2nc(C(F)(F)F)cs2)c(-c2cc3ncccc3nc2N2CCC(N)CC2)cn1`, the GI50 was greater than 50000 nM.

In the case of `CCNC(=O)Nc1cc(-c2nc(C(F)(F)F)cs2)c(-c2cc3ncccc3nc2N2[C@@H]3CC[C@H]2C[C@@H](N)C3)cn1`, the GI50 is greater than 40000 nM.
